{"source": "ChEMBL document CHEMBL2163259", "about": "“ADME-guided design and synthesis of aryloxanyl pyrazolone derivatives to block mutant superoxide dismutase 1 (SOD1) cytotoxicity and protein aggregation: potential application for the treatment of amyotrophic lateral sclerosis” (J Med Chem, 2012)", "key": {"[1]": {"target": "Pyroglutamylated RF-amide peptide receptor (Homo sapiens) (UniProt Q96P65)", "assay": "Inhibition of human GPR103 receptor at 10 uM by radioligand displacement assay", "in_short": "(§1)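 LeadProfilingScreen panel of 68 in vitro enzyme and receptor assays. Compound tested at 10 μM in duplicate.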"}, "[2]": {"target": "B1 bradykinin receptor (Homo sapiens) (UniProt P46663)", "sequence (P46663 whole entry)": "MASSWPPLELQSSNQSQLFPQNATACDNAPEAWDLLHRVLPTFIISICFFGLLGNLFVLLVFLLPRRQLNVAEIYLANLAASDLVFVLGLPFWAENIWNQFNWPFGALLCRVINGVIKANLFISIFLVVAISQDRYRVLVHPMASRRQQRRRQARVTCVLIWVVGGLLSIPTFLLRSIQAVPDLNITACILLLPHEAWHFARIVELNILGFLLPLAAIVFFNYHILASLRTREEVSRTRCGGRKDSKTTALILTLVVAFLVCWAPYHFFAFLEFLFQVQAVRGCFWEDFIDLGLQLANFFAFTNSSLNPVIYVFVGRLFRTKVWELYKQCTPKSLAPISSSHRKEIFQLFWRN", "assay": "Inhibition of human bradykinin B1 receptor at 10 uM by radioligand displacement assay", "in_short": "as §1"}, "[3]": {"target": "hERG (Homo sapiens, UniProt Q12809)", "sequence (Q12809 whole entry)": "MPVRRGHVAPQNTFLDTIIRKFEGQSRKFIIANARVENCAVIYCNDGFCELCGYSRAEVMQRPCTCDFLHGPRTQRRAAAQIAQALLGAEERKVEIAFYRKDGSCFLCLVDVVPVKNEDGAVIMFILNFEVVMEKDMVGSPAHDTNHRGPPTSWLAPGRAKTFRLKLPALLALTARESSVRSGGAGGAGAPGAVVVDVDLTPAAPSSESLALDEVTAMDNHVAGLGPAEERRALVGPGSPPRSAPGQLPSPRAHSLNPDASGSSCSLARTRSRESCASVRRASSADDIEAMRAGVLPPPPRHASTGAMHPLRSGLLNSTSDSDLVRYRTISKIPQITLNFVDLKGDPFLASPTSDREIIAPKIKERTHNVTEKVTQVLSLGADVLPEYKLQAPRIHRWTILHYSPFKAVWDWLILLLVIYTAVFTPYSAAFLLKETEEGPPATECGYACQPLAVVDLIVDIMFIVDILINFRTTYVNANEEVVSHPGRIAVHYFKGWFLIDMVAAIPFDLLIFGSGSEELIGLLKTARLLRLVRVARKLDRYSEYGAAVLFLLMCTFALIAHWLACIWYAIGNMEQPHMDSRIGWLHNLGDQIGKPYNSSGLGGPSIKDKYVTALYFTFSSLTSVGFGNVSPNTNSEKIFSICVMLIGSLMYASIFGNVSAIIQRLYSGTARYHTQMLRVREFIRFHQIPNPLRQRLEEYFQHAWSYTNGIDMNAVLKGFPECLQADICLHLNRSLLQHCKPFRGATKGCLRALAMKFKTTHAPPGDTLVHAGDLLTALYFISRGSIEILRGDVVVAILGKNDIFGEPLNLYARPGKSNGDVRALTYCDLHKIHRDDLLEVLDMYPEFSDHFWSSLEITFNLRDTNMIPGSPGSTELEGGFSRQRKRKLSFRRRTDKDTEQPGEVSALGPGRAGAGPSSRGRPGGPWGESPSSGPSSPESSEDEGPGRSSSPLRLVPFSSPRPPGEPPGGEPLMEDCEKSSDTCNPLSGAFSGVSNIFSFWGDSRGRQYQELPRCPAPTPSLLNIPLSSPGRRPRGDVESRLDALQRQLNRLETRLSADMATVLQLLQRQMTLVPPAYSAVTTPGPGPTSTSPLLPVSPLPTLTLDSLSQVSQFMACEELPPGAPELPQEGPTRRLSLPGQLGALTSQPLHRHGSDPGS", "assay": "Inhibition of human ERG expressed in human HEK293 cells at 10 uM by patch clamp assay", "type": "cell-based", "details": "HEK293 cells that express hERG", "in_short": "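Cloned hERG potassium channels expressed in HEK293 cells. FASTPatch patch-clamp screen with test compound at 10 μM, two experiments. E-4031 used as positive control. Solubility at test concentration checked by TurboSol; value given as mean % hERG antagonism.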"}, "[4]": {"species_on_record": "Rattus norvegicus", "assay": "Inhibition of rat Rolipram binding site at 10 uM by radioligand displacement assay", "in_short": "(§2)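 Single concentration of 10 μM, tested in duplicate as part of a contracted panel of 68 in vitro enzyme and receptor assays. The panel covers common adverse CNS, cardiovascular, pulmonary and genotoxic targets.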"}, "[5]": {"target": "Estrogen receptor (Homo sapiens) (UniProt P03372)", "assay": "Inhibition of human estrogen receptor-alpha at 10 uM by radioligand displacement assay", "in_short": "as §2"}, "[6]": {"species_on_record": "Rattus norvegicus", "assay": "Inhibition of rat purinergic P2Y receptor at 10 uM by radioligand displacement assay", "in_short": "as §2"}, "[7]": {"tested_on": "Rattus norvegicus", "assay": "Oral bioavailability in Sprague-Dawley rat at 1 mg/kg", "type": "ADME, organism-based", "details": "in vivo", "in_short": "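Sprague-Dawley rats received a single bolus of 1 mg/kg, given both intravenously and orally. Plasma PK parameters, including oral bioavailability (F%), were derived from the two routes.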"}, "[8]": {"tested_on": "Cerebral cortex neuron", "assay": "Cytoprotection in rat Primary cortical neurons incubated for 24 hrs and measured 72 hrs post compound dose by cytotoxicity protection assay", "type": "functional, cell-based", "in_short": "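Primary cortical neurons from E18 Sprague-Dawley or Fischer 344 rat brain, dissociated with papain (2 mg/mL, 30 min, 37 °C), plated on poly-D-lysine at 20,000 cells/well, cultured 5 days (~90% neurons). Six-point dose response from 100 μM top, roughly one-third dilutions; 24 h pre-incubation, then MG132 100 nM. Viability read 48 h later by Calcein-AM (1 μM, 20 min, RT) fluorescence. Active = viability ≥5 SD above MG132 controls.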"}, "[9]": {"tested_on": "Rattus norvegicus", "assay": "Dose normalised AUC in Sprague-Dawley rat at 1 mg/kg, iv", "type": "ADME, organism-based", "set-up": "dose 1 mg/kg, route intravenous", "details": "in vivo", "in_short": "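Sprague-Dawley rats given a single 1 mg/kg bolus, intravenous or oral. Plasma PK parameters (AUC, dose-normalised AUC, half-life, clearance, Vss, Cmax, Tmax, oral bioavailability) derived from plasma levels.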"}, "[10]": {"target": "Endothelin-1 receptor (Homo sapiens) (UniProt P25101)", "assay": "Inhibition of human endothelin ETA at 10 uM by radioligand displacement assay", "in_short": "as §2"}, "[11]": {"target": "Histamine H2 receptor (Homo sapiens) (UniProt P25021)", "sequence (P25021 whole entry)": "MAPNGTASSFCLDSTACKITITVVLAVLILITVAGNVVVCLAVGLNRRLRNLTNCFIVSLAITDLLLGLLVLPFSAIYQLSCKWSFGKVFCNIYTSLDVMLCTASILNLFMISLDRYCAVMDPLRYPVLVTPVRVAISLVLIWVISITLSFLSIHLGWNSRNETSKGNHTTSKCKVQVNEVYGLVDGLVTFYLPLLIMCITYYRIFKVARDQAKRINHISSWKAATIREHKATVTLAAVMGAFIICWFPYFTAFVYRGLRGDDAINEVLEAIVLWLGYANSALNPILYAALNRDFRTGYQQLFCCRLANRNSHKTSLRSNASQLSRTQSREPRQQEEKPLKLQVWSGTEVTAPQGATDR", "assay": "Inhibition of human histamine H2 receptor at 10 uM by radioligand displacement assay", "in_short": "as §2"}, "[12]": {"species_on_record": "Mus musculus", "assay": "Inhibition of mouse phorbol ester site of PKC at 10 uM by radioligand displacement assay", "in_short": "as §2"}, "[13]": {"assay": "Half life in human microsomes at 5 uM incubated for 1 hr at 37 degC in presence of NADPH", "type": "ADME, Microsome", "details": "1 h, 5 µM"}, "[14]": {"target": "Muscarinic acetylcholine receptor M1 (Homo sapiens) (UniProt P11229)", "sequence (P11229 whole entry)": "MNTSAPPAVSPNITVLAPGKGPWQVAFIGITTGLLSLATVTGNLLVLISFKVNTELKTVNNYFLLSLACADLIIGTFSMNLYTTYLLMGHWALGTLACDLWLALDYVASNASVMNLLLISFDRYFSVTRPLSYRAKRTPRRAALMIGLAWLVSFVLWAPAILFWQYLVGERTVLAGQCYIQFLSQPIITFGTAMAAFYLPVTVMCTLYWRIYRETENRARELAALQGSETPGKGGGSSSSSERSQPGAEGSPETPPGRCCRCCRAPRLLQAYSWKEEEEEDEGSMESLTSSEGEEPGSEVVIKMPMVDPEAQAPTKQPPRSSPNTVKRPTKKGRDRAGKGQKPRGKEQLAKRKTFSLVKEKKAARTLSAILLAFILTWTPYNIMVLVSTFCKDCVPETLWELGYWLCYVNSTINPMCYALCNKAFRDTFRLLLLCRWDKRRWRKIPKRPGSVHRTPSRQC", "assay": "Inhibition of human muscarinic M1 receptor at 10 uM by radioligand displacement assay", "in_short": "as §2"}, "[15]": {"target": "Cytochrome P450 2D6 (Homo sapiens, UniProt P10635)", "sequence (P10635 whole entry)": "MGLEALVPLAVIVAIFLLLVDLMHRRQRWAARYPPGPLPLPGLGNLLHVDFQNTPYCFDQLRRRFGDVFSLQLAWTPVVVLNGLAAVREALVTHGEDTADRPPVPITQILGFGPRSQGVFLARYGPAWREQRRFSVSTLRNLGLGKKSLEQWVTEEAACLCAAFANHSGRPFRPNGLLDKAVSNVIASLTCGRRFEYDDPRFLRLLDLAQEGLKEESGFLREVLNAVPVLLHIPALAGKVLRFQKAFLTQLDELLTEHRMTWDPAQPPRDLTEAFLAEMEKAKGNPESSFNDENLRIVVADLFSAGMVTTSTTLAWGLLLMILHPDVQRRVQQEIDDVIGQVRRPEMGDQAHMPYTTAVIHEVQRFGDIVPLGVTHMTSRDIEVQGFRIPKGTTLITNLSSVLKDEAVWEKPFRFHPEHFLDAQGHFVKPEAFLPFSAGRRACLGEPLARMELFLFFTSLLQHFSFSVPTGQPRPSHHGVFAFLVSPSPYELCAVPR", "assay": "Inhibition of CYP2D6", "type": "ADME", "in_short": "(§3)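 Reversible inhibition of CYP isozymes in human liver microsomes, each isozyme with a single probe substrate. CYP3A4 tested with both testosterone and midazolam. IC50 determined.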"}, "[16]": {"tested_on": "Superoxide dismutase [Cu-Zn] (Homo sapiens), P00441 [G94A]", "sequence (P00441 whole entry G94A, the tested form may be a part)": "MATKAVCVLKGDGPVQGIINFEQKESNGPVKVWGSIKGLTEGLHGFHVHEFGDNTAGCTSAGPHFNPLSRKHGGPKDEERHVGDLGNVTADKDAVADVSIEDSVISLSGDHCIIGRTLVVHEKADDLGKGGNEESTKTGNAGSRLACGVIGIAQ", "assay": "Inhibition of SOD1 G93A mutant aggregation-induced cytotoxicity in rat PC12 cells assessed as cell viability incubated for 24 hrs and measured 72 hrs post compound dose by cytotoxicity protection assay", "type": "cell-based", "details": "PC-12", "in_short": "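PC12 cells expressing G93A SOD1-YFP fusion seeded 15000 cells/well, grown 24 h before dosing. 12-point dose response, top 32 μM, twofold dilutions. After 24 h, MG132 added (100 nM final). Viability measured 48 h later with Calcein-AM (1 μM final, 20 min, room temperature) fluorescence. EC50 derived from dose-response.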"}, "[17]": {"assay": "Efflux ratio of permeability from basolateral to apical side over apical to basolateral side in human Caco2 cells", "type": "ADME, cell-based", "details": "Caco-2"}, "[18]": {"target": "Melatonin receptor type 1A (Homo sapiens) (UniProt P48039)", "sequence (P48039 whole entry)": "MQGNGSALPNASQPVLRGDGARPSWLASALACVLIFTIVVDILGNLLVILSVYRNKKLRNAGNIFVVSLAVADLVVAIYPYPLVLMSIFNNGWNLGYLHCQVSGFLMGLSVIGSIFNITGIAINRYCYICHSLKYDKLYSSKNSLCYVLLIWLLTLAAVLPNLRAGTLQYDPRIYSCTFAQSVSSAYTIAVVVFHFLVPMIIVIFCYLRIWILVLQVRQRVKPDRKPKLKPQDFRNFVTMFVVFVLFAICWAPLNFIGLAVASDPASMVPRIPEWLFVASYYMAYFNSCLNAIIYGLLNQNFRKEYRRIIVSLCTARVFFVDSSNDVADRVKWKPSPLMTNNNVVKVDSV", "assay": "Inhibition of human MT1 receptor at 10 uM by radioligand displacement assay", "in_short": "as §1"}, "[19]": {"target": "Adenosine receptor A1 (Homo sapiens) (UniProt P30542)", "sequence (P30542 whole entry)": "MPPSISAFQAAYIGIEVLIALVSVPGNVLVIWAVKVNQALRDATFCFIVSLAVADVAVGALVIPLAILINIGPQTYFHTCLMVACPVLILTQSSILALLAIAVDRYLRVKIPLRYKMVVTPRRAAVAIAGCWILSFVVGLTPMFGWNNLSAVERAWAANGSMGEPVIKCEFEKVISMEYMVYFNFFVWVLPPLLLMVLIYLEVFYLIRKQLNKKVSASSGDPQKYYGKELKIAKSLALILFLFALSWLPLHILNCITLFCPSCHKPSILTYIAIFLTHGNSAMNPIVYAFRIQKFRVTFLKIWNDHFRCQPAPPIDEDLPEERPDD", "assay": "Inhibition of human adenosine A1 receptor at 10 uM by radioligand displacement assay", "in_short": "as §1"}, "[20]": {"tested_on": "Mus musculus", "assay": "Neuroprotective activity in SOD1 G93A mutant B6SJL mouse ALS model assessed as life extension at 20 mg/kg administered qd for 1 week (reference value: 125.7 +/- 4.9 days)", "type": "functional"}, "[21]": {"target": "5-hydroxytryptamine receptor 3A (Homo sapiens) (UniProt P46098)", "assay": "Inhibition of human 5HT3A receptor at 10 uM by radioligand displacement assay", "in_short": "as §1"}, "[22]": {"tested_on": "Mus musculus", "assay": "Neuroprotective activity in SOD1 G93A mutant B6SJL mouse ALS model assessed as life extension at 20 mg/kg administered qd for 1 week relative to untreated control", "type": "functional"}, "[23]": {"species_on_record": "Homo sapiens", "assay": "Inhibition of human nicotinic acetylcholine receptor at 10 uM by radioligand displacement assay", "in_short": "as §2"}, "[24]": {"target": "Sodium-dependent dopamine transporter (Homo sapiens) (UniProt Q01959)", "assay": "Inhibition of human dopamine transporter at 10 uM by radioligand displacement assay", "in_short": "as §2"}, "[25]": {"species_on_record": "Mus musculus", "assay": "Inhibition of mouse IL-1 at 10 uM by radioligand displacement assay", "in_short": "as §2"}, "[26]": {"tested_on": "Caco-2", "assay": "Apparent permeability from basolateral to apical side in human Caco2 cells", "type": "ADME, cell-based"}, "[27]": {"species_on_record": "Rattus norvegicus", "assay": "Inhibition of rat GABAA receptor flunitrazepam site at 10 uM by radioligand displacement assay", "in_short": "as §2"}, "[28]": {"assay": "Tmax in Sprague-Dawley rat at 1 mg/kg, po", "type": "ADME, organism-based", "set-up": "dose 1 mg/kg, route oral", "details": "in vivo", "in_short": "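Sprague-Dawley rats received a single bolus of 1 mg/kg by i.v. or by oral route. Plasma PK parameters were derived from the plasma concentration profile.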"}, "[29]": {"target": "Epidermal growth factor receptor (Homo sapiens) (UniProt P00533)", "sequence (P00533 whole entry)": "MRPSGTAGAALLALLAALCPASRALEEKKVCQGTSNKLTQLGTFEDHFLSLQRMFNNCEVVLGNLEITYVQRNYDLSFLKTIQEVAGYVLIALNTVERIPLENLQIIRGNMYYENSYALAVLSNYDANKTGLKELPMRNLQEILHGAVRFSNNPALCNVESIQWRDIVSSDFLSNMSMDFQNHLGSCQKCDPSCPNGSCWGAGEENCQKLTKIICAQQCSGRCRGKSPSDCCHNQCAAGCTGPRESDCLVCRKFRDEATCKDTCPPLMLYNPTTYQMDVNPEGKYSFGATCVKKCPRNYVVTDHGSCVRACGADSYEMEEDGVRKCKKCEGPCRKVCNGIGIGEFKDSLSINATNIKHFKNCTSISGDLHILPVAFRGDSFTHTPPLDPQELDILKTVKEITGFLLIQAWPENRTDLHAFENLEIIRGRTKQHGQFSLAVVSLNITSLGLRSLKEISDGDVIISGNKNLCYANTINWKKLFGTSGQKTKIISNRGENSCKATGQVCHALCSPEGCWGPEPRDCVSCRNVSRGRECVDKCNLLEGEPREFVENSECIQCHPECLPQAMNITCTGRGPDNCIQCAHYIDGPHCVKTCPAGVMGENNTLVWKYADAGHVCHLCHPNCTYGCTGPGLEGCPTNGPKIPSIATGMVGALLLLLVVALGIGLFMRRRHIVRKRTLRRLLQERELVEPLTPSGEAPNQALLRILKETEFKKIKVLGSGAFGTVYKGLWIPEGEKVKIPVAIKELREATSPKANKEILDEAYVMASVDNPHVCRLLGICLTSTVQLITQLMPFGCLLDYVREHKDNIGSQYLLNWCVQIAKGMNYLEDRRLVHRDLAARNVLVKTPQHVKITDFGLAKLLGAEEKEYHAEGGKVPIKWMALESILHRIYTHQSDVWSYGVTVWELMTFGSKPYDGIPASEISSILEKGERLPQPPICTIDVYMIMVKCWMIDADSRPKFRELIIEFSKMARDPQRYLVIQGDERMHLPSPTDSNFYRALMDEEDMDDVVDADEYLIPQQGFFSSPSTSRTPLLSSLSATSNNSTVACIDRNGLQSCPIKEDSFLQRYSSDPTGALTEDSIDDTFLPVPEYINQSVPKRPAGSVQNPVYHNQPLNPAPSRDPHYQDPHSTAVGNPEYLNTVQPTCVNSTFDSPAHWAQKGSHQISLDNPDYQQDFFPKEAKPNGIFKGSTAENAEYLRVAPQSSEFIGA", "assay": "Inhibition of human epidermal growth factor receptor at 10 uM by radioligand displacement assay", "in_short": "as §2"}, "[30]": {"target": "Cytochrome P450 3A4 (Homo sapiens, UniProt P08684)", "assay": "Inhibition of CYP3A4 using testosterone as substrate", "type": "ADME", "in_short": "as §3"}}, "note": "pIC50: −log10 of the molar value. The source made the active and inactive calls.", "data": [{"smiles": "O=c1cc(COc2cc(Cl)cc(Cl)c2)[nH][nH]1", "values": [{"measurement": "inhibition", "setting": "[1]", "value": 3, "unit": "%"}, {"measurement": "inhibition", "setting": "[2]", "value": 5, "unit": "%"}, {"measurement": "inhibition at 10 µM", "setting": "[3]", "value": 0.6, "unit": "%"}, {"measurement": "inhibition", "setting": "[4]", "value": -2, "unit": "%"}, {"measurement": "inhibition", "setting": "[5]", "value": 10, "unit": "%"}, {"measurement": "inhibition", "setting": "[6]", "value": 5, "unit": "%"}, {"measurement": "F", "setting": "[7]", "value": 27, "unit": "%"}, {"measurement": "Activity", "setting": "[8]", "value": "Active"}, {"measurement": "AUC/dose", "setting": "[9]", "value": 184, "unit": "ng·h/mL/mg/kg"}, {"measurement": "inhibition", "setting": "[10]", "value": 3, "unit": "%"}, {"measurement": "inhibition", "setting": "[11]", "value": 3, "unit": "%"}, {"measurement": "inhibition", "setting": "[12]", "value": 1, "unit": "%"}, {"measurement": "t1/2", "setting": "[13]", "value": 93, "unit": "min"}, {"measurement": "inhibition", "setting": "[14]", "value": 2, "unit": "%"}, {"measurement": "pIC50", "setting": "[15]", "value": "< 4.30"}, {"measurement": "Activity", "setting": "[16]", "value": 100, "unit": "%"}, {"measurement": "efflux ratio", "setting": "[17]", "value": 0.4}, {"measurement": "inhibition", "setting": "[18]", "value": 3, "unit": "%"}, {"measurement": "inhibition", "setting": "[19]", "value": 15, "unit": "%"}, {"measurement": "Survival", "setting": "[20]", "value": 142.5, "unit": "days"}, {"measurement": "inhibition", "setting": "[21]", "value": 7, "unit": "%"}, {"measurement": "Activity", "setting": "[22]", "value": 13.3, "unit": "%"}, {"measurement": "inhibition", "setting": "[23]", "value": 7, "unit": "%"}, {"measurement": "inhibition", "setting": "[24]", "value": 11, "unit": "%"}, {"measurement": "inhibition", "setting": "[25]", "value": 3, "unit": "%"}, {"measurement": "Papp", "setting": "[26]", "value": 14.1, "unit": "×10⁻⁶ cm/s"}, {"measurement": "inhibition", "setting": "[27]", "value": 12, "unit": "%"}, {"measurement": "Tmax", "setting": "[28]", "value": 15, "unit": "min"}, {"measurement": "inhibition", "setting": "[29]", "value": 5, "unit": "%"}, {"measurement": "pIC50", "setting": "[30]", "value": "< 4.30"}]}]}
